In brackets after ≈: the same amount, converted by molar mass. Activity calls are given as the source filed them. The calls are words filed in the database; no cut-off is given here.
How the values were obtained:
Escherichia coli [1] = assay: Antibacterial activity against Escherichia coli O157 at 100 ug/ml after 24 hrs by paper disc diffusion technique; format: functional; conditions: O157, 24 h, read-out: IZ
Staphylococcus aureus [2] = assay: Antibacterial activity against Staphylococcus aureus at 100 ug/ml after 24 hrs by paper disc diffusion technique; format: functional; conditions: read-out: IZ
Method in brief: (§1)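 Paper disc diffusion on Mueller Hinton agar, autoclaved at 120 °C for 30 min. Medium at 40–50 °C was seeded at 1 ml/100 ml with a 10^5 cfu/ml suspension matched to 0.9 McFarland. It was poured 3–4 mm deep, and discs with compound in DMSO were laid on it. Plates were pre-incubated 1 h at room temperature, then 37 °C for 24 h. The inhibition zone was measured.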

Candida albicans [3] = assay: Antifungal activity against Candida albicans after 48 hrs by agar streak dilution method; format: functional
Method in brief: (§2)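 Fungal MIC by agar streak dilution on Sabouraud dextrose agar. Compound stock in DMSO was added in graded amounts to molten sterile medium at 40–50 °C. This was poured 3–4 mm deep and left to solidify. Fungal suspension of about 10^5 cfu/ml was applied to the serially diluted plates. Plates were incubated at 37 °C for 48 h.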

Escherichia coli [4] = assay: Antibacterial activity against Escherichia coli O157 after 24 hrs by agar streak dilution method; format: functional; conditions: O157, 24 h
Salmonella typhimurium [5] = assay: Antibacterial activity against Salmonella Typhimurium at 100 ug/ml after 24 hrs by paper disc diffusion technique; format: functional, Salmonella enterica subsp. enterica serovar Typhimurium; conditions: Salmonella enterica, read-out: IZ; method in brief: as §1
Listeria monocytogenes [6] = assay: Antibacterial activity against Listeria monocytogenes after 24 hrs by agar streak dilution method; format: functional
Method in brief: (§3)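 Agar streak dilution on Mueller Hinton agar. Compound stock in DMSO was added in graded amounts to molten sterile agar at 40–50 °C. This was poured 3–4 mm deep and left to solidify. Bacterial suspension of about 10^5 cfu/ml was applied to the serially diluted plates. Plates were incubated at 37 °C for 24 h to read the MIC. Strains were food-poisoning isolates from animal byproducts.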

Staphylococcus aureus [7] = assay: Antibacterial activity against Staphylococcus aureus after 24 hrs by agar streak dilution method; format: functional; method in brief: as §3
Aspergillus flavus [8] = assay: Antifungal activity against Aspergillus flavus at 100 ug/ml after 48 hrs by paper disc diffusion technique; format: functional; conditions: for zone of inhibition at 100 µg/mL: read-out: IZ
Method in brief: (§4)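 Paper disc diffusion on Sabouraud dextrose agar, autoclaved at 120 °C for 30 min. Medium at 40–50 °C was seeded at 1 ml/100 ml with a 10^5 cfu/ml fungal suspension matched to 0.9 McFarland. It was poured 3–4 mm deep, and compound discs in DMSO were applied. Plates were pre-incubated 1 h at room temperature, then 28 °C for 48 h. The inhibition zone was recorded.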

Bacillus cereus [9] = assay: Antibacterial activity against Bacillus cereus after 24 hrs by agar streak dilution method; format: functional; method in brief: as §3
Pseudomonas aeruginosa [10] = assay: Antibacterial activity against Pseudomonas aeruginosa at 100 ug/ml after 24 hrs by paper disc diffusion technique; format: functional; conditions: read-out: IZ; method in brief: as §1
Pseudomonas aeruginosa [11] = assay: Antibacterial activity against Pseudomonas aeruginosa after 24 hrs by agar streak dilution method; format: functional; method in brief: as §3
Listeria monocytogenes [12] = assay: Antibacterial activity against Listeria monocytogenes at 100 ug/ml after 24 hrs by paper disc diffusion technique; format: functional; conditions: read-out: IZ; method in brief: as §1
Aspergillus flavus [13] = assay: Antifungal activity against Aspergillus flavus after 48 hrs by agar streak dilution method; format: functional; method in brief: as §2
Candida albicans [14] = assay: Antifungal activity against Candida albicans at 100 ug/ml after 48 hrs by paper disc diffusion technique; format: functional; conditions: read-out: IZ; method in brief: as §4
Salmonella typhimurium [15] = assay: Antibacterial activity against Salmonella Typhimurium after 24 hrs by agar streak dilution method; format: functional, Salmonella enterica subsp. enterica serovar Typhimurium; conditions: Salmonella enterica; method in brief: as §3
Bacillus cereus [16] = assay: Antibacterial activity against Bacillus cereus at 100 ug/ml after 24 hrs by paper disc diffusion technique; format: functional; conditions: read-out: IZ; method in brief: as §1

| SMILES | zone of inhibition at 100 µg/mL (Escherichia coli [1]) [mm] | zone of inhibition at 100 µg/mL (Staphylococcus aureus [2]) [mm] | MIC (Candida albicans [3]) [µg/mL] | MIC (Escherichia coli [4]) [µg/mL] | zone of inhibition at 100 µg/mL (Salmonella typhimurium [5]) [mm] | MIC (Listeria monocytogenes [6]) [µg/mL] | MIC (Staphylococcus aureus [7]) [µg/mL] | zone of inhibition at 100 µg/mL (Aspergillus flavus [8]) [mm] | MIC (Bacillus cereus [9]) [µg/mL] | zone of inhibition at 100 µg/mL (Pseudomonas aeruginosa [10]) [mm] | MIC (Pseudomonas aeruginosa [11]) [µg/mL] | zone of inhibition at 100 µg/mL (Listeria monocytogenes [12]) [mm] | MIC (Aspergillus flavus [13]) [µg/mL] | zone of inhibition at 100 µg/mL (Candida albicans [14]) [mm] | MIC (Salmonella typhimurium [15]) [µg/mL] | zone of inhibition at 100 µg/mL (Bacillus cereus [16]) [mm] | inhibition zone (IZ) (Aspergillus flavus [8]) |
| --- | --- | --- | --- | --- | --- | --- | --- | --- | --- | --- | --- | --- | --- | --- | --- | --- | --- |
| Cc1nnc(-c2ccc(-n3c(-c4ccccc4)nc4c(Br)cc(Br)cc4c3=O)cc2)o1 | 14 | 15 | 25 (≈ 46.5 µM) | 25 (≈ 46.5 µM) | 12 | 12.5 (≈ 23.2 µM) | 12.5 (≈ 23.2 µM) | 18 | 1.56 (≈ 2.9 µM) | 12 | 50 (≈ 92.9 µM) | 15 | 9.5 (≈ 17.7 µM) | 11 | 50 (≈ 92.9 µM) | 17 |  |
| O=C(N/N=C/c1ccc(Cl)c(Cl)c1)c1ccc(-n2c(-c3ccccc3)nc3c(Br)cc(Br)cc3c2=O)cc1 | 14 | 14 | 25 (≈ 37.2 µM) | 25 (≈ 37.2 µM) | 11 | 25 (≈ 37.2 µM) | 25 (≈ 37.2 µM) | 12 | 1.56 (≈ 2.32 µM) | 14 | 25 (≈ 37.2 µM) | 13 | 19 (≈ 28.3 µM) | 11 | 50 (≈ 74.5 µM) | 17 |  |
| O=C(N/N=C/c1ccco1)c1ccc(-n2c(-c3ccccc3)nc3c(Br)cc(Br)cc3c2=O)cc1 | 9 | 13 | 25 (≈ 42.2 µM) | > 50 | 16 | > 50 | 20 (≈ 33.8 µM) |  | 50 (≈ 84.4 µM) | 8 | > 50 | 11 |  | 12 | 5 (≈ 8.44 µM) | 12 | inactive |
| O=C(NN1C(=O)C=CC1=O)c1ccc(-n2c(-c3ccccc3)nc3c(Br)cc(Br)cc3c2=O)cc1 | 9 | 9 | 25 (≈ 42.1 µM) | > 50 | 17 | > 50 | > 50 | 17 | 50 (≈ 84.1 µM) | 11 | > 50 | 11 | 4.5 (≈ 7.57 µM) | 10 | 2.9 (≈ 4.88 µM) | 9 |  |
| Cc1ccc(C2SCC(=O)N2NC(=O)c2ccc(-n3c(-c4ccccc4)nc4c(Br)cc(Br)cc4c3=O)cc2)cc1 (configuration not stated) | 9 | 10 | 30 (≈ 43.5 µM) | > 50 | 15 | 50 (≈ 72.4 µM) | > 50 | 16 | 50 (≈ 72.4 µM) | 16 | 10.1 (≈ 14.6 µM) | 10 | 12.5 (≈ 18.1 µM) | 10 | 7 (≈ 10.1 µM) | 9 |  |
| COc1ccc(C2SCC(=O)N2NC(=O)c2ccc(-n3c(-c4ccccc4)nc4c(Br)cc(Br)cc4c3=O)cc2)cc1 (configuration not stated) | 11 | 10 | 25 (≈ 35.4 µM) | 45 (≈ 63.7 µM) | 12 | > 50 | 45 (≈ 63.7 µM) | 20 | 1.9 (≈ 2.69 µM) | 11 | 50 (≈ 70.8 µM) | 11 | 1.56 (≈ 2.21 µM) | 10 | 40 (≈ 56.6 µM) | 18 |  |
| O=C(N/N=C/c1ccc2ccccc2c1)c1ccc(-n2c(-c3ccccc3)nc3c(Br)cc(Br)cc3c2=O)cc1 | 13 | 14 | 25 (≈ 38.3 µM) | 25 (≈ 38.3 µM) | 12 | 3.12 (≈ 4.79 µM) | 25 (≈ 38.3 µM) | 26 | 50 (≈ 76.6 µM) | 13 | 25 (≈ 38.3 µM) | 16 | 0.39 (≈ 0.598 µM) | 13 | 50 (≈ 76.6 µM) | 12 |  |
| O=C(NN1C(=O)c2ccccc2C1=O)c1ccc(-n2c(-c3ccccc3)nc3c(Br)cc(Br)cc3c2=O)cc1 | 11 | 10 | 50 (≈ 77.6 µM) | 50 (≈ 77.6 µM) | 11 | > 50 | > 50 | 25 | 5.5 (≈ 8.54 µM) | 11 | > 50 | 10 | 0.39 (≈ 0.605 µM) | 9 | > 50 | 16 |  |
